Bioassay records deposited in PubChem BioAssay by several laboratories.
CSC inhib = cancer stem cell inhibition; cancer stem cell-like cells viability, luminescence; inhibition, % at 7.5 µM; 300,000 compounds, 1.1% hits; AID 2717; in the data active = inhibition above about 75%; tested in HMLE shEcad cells
Lmaj promast = reduces viability of Leishmania major promastigotes | resazurin fluorescence viability | inhibition, % at 10 µM | 200,000 compounds, 9% hits | AID 1063; in the data active = inhibition above about 50%;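 note: promastigotes grown with compound for 44 hours at 28 °C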
Beta cell apopt = beta cell apoptosis inhibition | INS-1E cytokine-induced death, ATP luminescence, 48 h; percent of positive-control rescue, neutral wells zero | protection from apoptosis, % (no concentration beside the values) | 300,000 compounds, 0.8% hits | AID 435005;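 active = Every replicate reaches about 75%, or at least half do and their mean reaches it too, limit read from the data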;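 note: 0% = cytokine-treated negative control wells and 100% = positive control rescue; higher means more ATP so stronger rescue from cytokine killing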
Mdm2 MdmX PPI = inhibitors of human Mdm2/MdmX interaction. O15151+Q00987. SaOS-2 split-luciferase Mdm2/MdmX complementation, luminescence. inhibition, % at 8 µM. 330,000 compounds, 3% hits. AID 485346;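 active = inhibition of at least 50% at 8 µM in the primary screen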
Target sequence (O15151 whole entry, looked up): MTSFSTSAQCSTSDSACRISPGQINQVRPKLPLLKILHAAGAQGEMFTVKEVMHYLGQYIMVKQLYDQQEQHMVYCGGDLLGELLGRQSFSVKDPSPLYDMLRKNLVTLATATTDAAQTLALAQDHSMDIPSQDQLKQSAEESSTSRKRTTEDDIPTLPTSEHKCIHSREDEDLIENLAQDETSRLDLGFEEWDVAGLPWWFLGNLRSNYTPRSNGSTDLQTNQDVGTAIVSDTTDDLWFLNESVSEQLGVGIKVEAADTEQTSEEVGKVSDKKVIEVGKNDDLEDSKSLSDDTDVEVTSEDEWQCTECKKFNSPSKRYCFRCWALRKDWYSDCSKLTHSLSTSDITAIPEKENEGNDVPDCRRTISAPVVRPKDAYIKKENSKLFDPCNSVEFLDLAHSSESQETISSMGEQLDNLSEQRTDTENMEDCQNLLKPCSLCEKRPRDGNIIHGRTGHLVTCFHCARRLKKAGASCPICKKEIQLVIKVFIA
Target sequence (Q00987 whole entry, looked up): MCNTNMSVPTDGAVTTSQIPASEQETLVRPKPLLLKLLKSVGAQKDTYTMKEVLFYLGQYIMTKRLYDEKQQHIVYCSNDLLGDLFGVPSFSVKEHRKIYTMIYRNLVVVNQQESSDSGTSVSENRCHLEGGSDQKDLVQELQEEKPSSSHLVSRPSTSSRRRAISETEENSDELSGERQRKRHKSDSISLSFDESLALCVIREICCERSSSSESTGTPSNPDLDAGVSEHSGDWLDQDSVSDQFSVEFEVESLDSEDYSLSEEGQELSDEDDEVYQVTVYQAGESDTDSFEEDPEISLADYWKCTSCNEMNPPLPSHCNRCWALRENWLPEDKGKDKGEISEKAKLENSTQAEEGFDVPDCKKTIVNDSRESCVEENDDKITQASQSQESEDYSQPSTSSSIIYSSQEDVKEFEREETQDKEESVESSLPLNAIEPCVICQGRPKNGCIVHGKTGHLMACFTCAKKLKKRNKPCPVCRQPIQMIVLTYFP
T cruzi repl = blocks replication of Trypanosoma cruzi | T. cruzi beta-gal in NIH3T3, luminescence, 90 h | inhibition, % (test concentration not listed) | 300,000 compounds, 1.4% hits;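 active = mean inhibition across valid replicates above about 55%, limit read from the data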;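 note: signal also drops with host cell toxicity which is not excluded here; 0% = plate median of DMSO wells and 100% = zero luminescence signal; higher percent means less beta-gal luminescence so fewer parasites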
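Incubation – ≥90 h infection period, 3 h prior cell attachment · System – NIH/3T3 fibroblasts plus reporter T. cruzi · Doses – compound pinned at 50 nL/well, DMSO · Read-out basis – percent inhibition of parasite-derived β-gal signal · Signal – luminescent β-galactosidase signal after 60 min lysis · Also added – 5000 T. cruzi trypomastigotes/well · Medium – Low-serum DMEM with 2% FBS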
SKKanGAS inh = SKKanGAS growth inhibition. S. pyogenes SKKanGAS, kanamycin growth, BacTiter-Glo, 6 h. inhibition, % at 7.5 µM. 300,000 compounds, 1.3% hits. AID 1662;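 active = mean replicate score, as percent of positive control median, at least 50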;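 note: strain carries kanamycin resistance gene driven by streptokinase promoter and grows in 40 µg/ml kanamycin; loss of luminescence reflects streptokinase promoter inhibition or plain growth inhibition; 0% = median of DMSO wells and 100% = positive control at its reference dose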
* = called active by the depositor; x = no result shown. Compounds with a hit are over-represented: about 9.4% of the library has one in this group of screens.

SMILES | CSC inhib | Lmaj promast | Beta cell apopt | Mdm2 MdmX PPI | T cruzi repl | SKKanGAS inh
CCC(CC)N1CCN(Cc2nc3ccc([N+](=O)[O-])cc3c(=O)n2-c2ccccc2F)CC1 | -8 | x | -4 | 2 | 18 | -2
Cc1ccccc1C(=O)Nc1nnc(-c2ccc(F)cc2)o1 | 24 | 33 | 9 | 28 | 18 | 61*
COc1ccccc1N(Cc1ccccc1)S(=O)(=O)c1cccc(C(=O)Nc2ncccc2C)c1 | 2 | x | 3 | 16 | 41 | -10
Cc1ccc(-n2nc(C(=O)O)c(O)cc2=O)cc1 | -5 | -1 | -4 | 5 | -12 | -4
Cc1ccc(C2N(c3ccc(Cl)cc3)C(=O)N3CCCN23)cc1 (stereo unspecified) | -23 | x | -3 | -5 | -5 | -3
COc1ccc(CN2CCN(C(=O)c3ccco3)CC2)cc1OCc1ccccc1 | 1 | 87* | -2 | 44 | 30 | -4
CCOC(=O)c1ccc(-n2[nH]c(-c3ccccc3)cc2=O)cc1 | 79* | 1 | 12 | 32 | 0 | 32
Clc1ccc(SCCOCCN2CCCCCC2)cc1 | 58 | x | -2 | 2 | 46 | -4
CCOc1ccc(S(=O)(=O)NCCC(=O)N(C)Cc2cccs2)cc1 | -9 | x | -4 | -24 | x | x
COc1cccc(/C=N/n2c(-c3n[nH]c4c3CCC4)n[nH]c2=S)c1OC | 3 | x | -2 | -4 | -12 | 8
N#C/C(=C\c1ccc(Cl)cc1)C(=O)NC1CC1 | 6 | x | -1 | 15 | -10 | 4
CCn1c(C)c(/C=N/Nc2nc3ccccc3s2)c2ccccc21 | x | 10 | x | 24 | 69* | 8
Cc1ccc(NC(=O)c2cccc(OCc3c(C)noc3C)c2)cc1 | -9 | 83* | 7 | -3 | -6 | -11
C=CCn1c(SCc2ccc(F)cc2)nnc1-c1sc2nc(C)cc(C)c2c1N | -8 | x | 2 | 4 | 63* | 4
N/C(=N\OC(=O)c1ccccc1F)c1cccc([N+](=O)[O-])c1 | 17 | x | 0 | -196 | -10 | -2
COc1ccc(NC(C)=O)cc1S(=O)(=O)Nc1ccc(C(=O)N2CCCC2)cc1 | -4 | x | -5 | -8 | -11 | 6
O=C(Cc1ccc(Br)cc1)NCCCn1ccnc1 | -12 | x | -10 | -19 | 8 | 4
CC(C)Nc1nc(NC(C)C)nc(N(C)C(N)=O)n1 | 12 | -3 | 0 | 15 | -10 | -1
O=c1[nH]c(=O)n(Cc2ccco2)c2c1C(C(F)(F)F)(C(F)(F)F)N=C(C1CCCCC1)N2 | -20 | -2 | 7 | 5 | 4 | -4
O=[N+]([O-])c1ccc(Oc2ccc(S(=O)(=O)Nc3ccccc3)cc2)cc1 | 25 | 66* | 3 | 9 | -20 | 19
Cc1ccc2cc(C(c3nnnn3C3CCCC3)N(Cc3ccco3)Cc3cccs3)c(=O)[nH]c2c1 (stereo unspecified) | 14 | 82* | -1 | -7 | 63* | 1
CC(=O)N1CC2(NC(=O)c3ccccc3N2)c2ccccc21 (stereo unspecified) | -11 | -9 | -4 | 9 | -2 | -1
Cc1ccc(C(=O)NCc2ccccn2)cc1S(=O)(=O)N1CCCCC1 | -7 | x | -5 | 16 | 0 | 0
COc1ccc(Sc2nc(-c3ccccn3)ncc2OC)cc1 | -7 | 101* | 90* | 27 | 63* | 11
O=c1[nH]c(/C(Cl)=C/c2c(F)cccc2Cl)nc2cc(Cl)ccc12 | -12 | 79* | -13 | 9 | 0 | 19
SMILES | CSC inhib | Lmaj promast | Beta cell apopt | Mdm2 MdmX PPI | T cruzi repl | SKKanGAS inh
Cc1ccc(OCCNC(=O)C2CCCCC2)cc1 | 0 | 4 | 1 | -3 | -8 | 4
CN(CC(=O)Nc1c(Cl)cccc1Cl)C(=O)Cn1[nH]c(=O)c2ccccc2c1=O | x | x | 1 | -14 | x | x
O=C(NC(c1ccc(Cl)cc1)c1cc(Cl)c2cccnc2c1O)c1cccnc1 (stereo unspecified) | 113* | 99* | 96* | x | 58* | 113*
O=c1[nH]c(/C=C/c2ccccc2OC(F)F)nc2c1cnn2-c1ccccc1 | x | 62* | -3 | 9 | 15 | -7
CCOc1ccc(C(=O)Nc2cccc3ncccc23)cc1Br | -2 | 10 | 5 | 15 | 4 | -8
N=c1n(CCN2CCOCC2)c2ccccc2n1Cc1ccccc1Br | 13 | 95* | 3 | -9 | 9 | 0
S=C(NCc1ccccc1)N1CCN(Cc2ccc3c(c2)OCO3)CC1 | 14 | 92* | -9 | -26 | 3 | -3
CC1CCc2c(sc(NS(=O)(=O)c3ccccc3)c2C(=O)OC(C)C)C1 (stereo unspecified) | -6 | -7 | 1 | 12 | -10 | 95*
CC(=O)OCCNc1cc(SCc2ccco2)c2nonc2c1[N+](=O)[O-] | -1 | 33 | -4 | x | -1 | 1
O=C(Nc1ccc(C(F)(F)F)cc1)c1cnc(N2CCN(c3ccccn3)CC2)c2ccccc12 | 3 | -1 | 4 | 31 | 29 | 20
c1ccc(CCNc2nc(-c3ccccn3)cs2)cc1 | 26 | 100* | 43 | -43 | 7 | 121*
COc1ccc(OC(=O)C(C)N2C(=O)c3ccccc3C2=O)cc1 (stereo unspecified) | x | x | x | 15 | 6 | 8
CN(CC(=O)Nc1c(Cl)cccc1Cl)C(=O)c1cc2ccccc2cc1O | 10 | x | 1 | 13 | -9 | 19
CN(C)CC(=O)c1ccc(-c2ccccc2)cc1 | x | 86* | -6 | 2 | -12 | 1
CC1(C)CC(Nc2ccc(Nc3ccccc3)cc2)CC(C)(C)N1 | 7 | x | 25 | x | 65* | 0
CN1CCN(C(=O)CCn2nc(-c3ccccc3)c3ccccc3c2=O)CC1 | x | 54* | 0 | 20 | -10 | -4
Clc1ccc(SCc2cc(N3CCOCC3)nc(-c3ccccn3)n2)cc1 | 10 | 13 | 99* | 31 | 60* | -1
Cc1ccc2[nH]c(=O)c(C(c3nnnn3C(C)(C)C)N(Cc3ccco3)CC3CCCO3)cc2c1 (stereo unspecified) | -3 | -1 | 1 | 18 | 60* | -2
Cc1ccc(CCNC(=O)c2cc(-c3ccncc3)nc3ccccc23)cc1 | x | x | 1 | 15 | 30 | -6
CC(Oc1ccc(F)cc1)C(O)CCN(C)C (stereo unspecified) | 7 | -4 | -4 | -30 | 23 | -7
NC(=O)c1c(NC(=O)CCCn2cnc([N+](=O)[O-])n2)sc2c1CCCC2 | -6 | 55* | -3 | -2 | 60* | 16
CCOC(=O)Nc1ccc2c(CN3CCN(S(=O)(=O)c4ccccc4)CC3)cc(=O)oc2c1 | 14 | 100* | 8 | 31 | 48 | 9
CCOc1cccc(CN2CCCC(CCC(=O)NCc3ccccc3F)C2)c1O (stereo unspecified) | 13 | 56* | -2 | 23 | 56* | 5
CC(C)[C@H](NC(=O)OCc1ccccc1)C(=O)OCC(=O)Nc1ccc(N2CCOCC2)cc1 | -7 | x | 10 | 22 | 0 | -3
COc1ccc(S(=O)(=O)Nc2cc(SCC(=O)O)c(O)c3ccccc23)cc1 | 37 | x | 94* | 20 | 4 | 3
CCOc1ccc(/C=N/Nc2nc(N3CCCC3)nc(N3CCCC3)n2)cc1OC | 0 | 14 | 2 | 13 | 17 | 0
